Experiment: Toxicity liver stage against HepG2, at 10uM
Assay type: cell-based
Design: test concentration 10 uM, cell line HepG2-A16-CD81EGFP
Settings: human, HepG2-A16-CD81EGFP cells; read-out: INHIBITION
Procedure, shortened: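 Uninfected HepG2-A16-CD81EGFP cells, 3 × 10^3 per well, 1536-well, plated on prespotted compound at 10 μM final, parasite-free screening media added to match infected plates; puromycin 10 μM positive, DMSO 0.5% negative; run in parallel with 48 h PbLuc assay at 37 °C, 5% CO2; viability by CellTiter-Glo luminescence, normalized to controls.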

Structure (SMILES) | cytotoxicity at 10 µM [%]
CC1=Nc2c(c(=O)[nH]n2C2CCCC2)C(c2ccc(C(=O)O)cc2)S1 (centres undefined) | -10.4
CN(C)S(=O)(=O)N1CCC(Cn2cccn2)CC1 | -10.9
CC(C)n1cnc(C2CN(C)c3ccc(C(=O)NCC4CC4)cc32)n1 (centres undefined) | -2.19
CCS(=O)(=O)N1CCc2ccc(=O)n(CC3CC3)c2CC1 | 7.95
CN(Cc1ccccc1)CC1CC2(CO1)CN(Cc1nccs1)C2 (centres undefined) | 8.88
Cc1noc(C[C@@H]2COC[C@H]3CN(S(C)(=O)=O)C[C@@H]23)n1 | 12.2
Cc1cnc(N2CCOC3(CCCN(C(=O)C(C)C)C3)C2)nc1 (centres undefined) | 10.9
COCC1CC2(CCN(C(=O)C3CCSCC3)CC2)CO1 (centres undefined) | -8.93
CN(C)Cc1cc(=O)n2c(n1)CN(Cc1ccco1)CCC2 | 7.07
O=C1COC2(CCN(c3ncccn3)CC2)CN1c1ccsc1 | -0.31
COc1cc(N2CCc3ncnc(-c4cnn(C)c4)c3CC2)ncn1 | 8.46
CC(C)C(=O)N1CCN(S(=O)(=O)C2CC2)CC2(CC(=O)N(C)C2)C1 (centres undefined) | 8.4
Cc1ccc(N2CCC3(CCN(Cc4nccs4)CC3)CC2)nn1 | 10.6
O=C(c1c2c(NCC3CC3)ncnc2n2ccccc12)N1CCCC1 | 9.31
Fc1cccnc1N1CCOCC2(CCCNC2)C1 (centres undefined) | 3.44
Cn1cc(CN2CCc3ncn(C)c3C2COCc2cccnc2)cn1 (centres undefined) | 6.86
CCNC(=O)c1sccc1N(C)S(=O)(=O)c1ccc(Cl)cc1 | 10.8
Cc1cc(NC(=O)c2nn(C3CCS(=O)(=O)C3)c3c2CCCC3)no1 (centres undefined) | 3.85
O=C(NCC1CC1)[C@H]1CC[C@@H]2[C@@H](CCN2Cc2ccoc2)O1 | -14.1
CN1C(=O)C[C@@H]2[C@@H]1CCN2S(=O)(=O)Cc1ccccc1 | -5.76
Cc1c(Cl)cccc1NCc1nc2n(n1)CCCCC2 | 10.6
Cc1ccc2nnc(C(=O)NCCCn3cccn3)nc2c1 | -7.93

Structure (SMILES) | cytotoxicity at 10 µM [%]
CSc1nc2ccsc2c(=O)n1CC(=O)NC1CCCCC1 | 4.45
Cc1c(Cl)c(C(F)(F)F)nn1C(C)C(=O)NC1CCN(C)CC1 (centres undefined) | -3.13
Cc1nc(C)n(CCC(=O)NCC2CCCOC2)n1 (centres undefined) | 4.3
Cc1nc(NC2CCCC2)cc(C2CCN2c2ncccn2)n1 (centres undefined) | -0.943
Cc1c[nH]c(C2CN(Cc3ccccc3C(=O)O)CCO2)n1 (centres undefined) | -0.822
CN1CCN(C(=O)CCCc2ccccc2)CC(O)(Cn2cccn2)C1 (centres undefined) | -1.93
COc1ccc2c(c1)C(=O)NC1(CC2)CCN(Cc2ccncc2)C1 (centres undefined) | 3.44
CC(C)n1nnc(CC(=O)NCC2(c3cccc(F)c3)CCCC2)n1 | 4.5
CC1CCc2nn(CCNC(=O)Cc3ccc(F)cc3)c(=O)cc2C1 (centres undefined) | 7.61
CN(C)c1cccc(C2CCN(C3COCC3O)CC2)n1 (centres undefined) | -13.9
CNc1nccnc1C1CN(Cc2ccc(OCC(=O)O)cc2)CCO1 (centres undefined) | -5.73
Nc1nccnc1C1CN(C(=O)c2ccnnc2)CCO1 (centres undefined) | 9.48
Cn1cc(CN2CCc3c(nc(-c4ccccn4)[nH]c3=O)C2)cn1 | -5.05
Cc1ccc(CC(=O)N(C)CC2(O)CCN(c3ccccn3)C2)s1 (centres undefined) | -10.4
CN(c1cccnc1N1CCCC1)S(=O)(=O)c1cnn(C)c1 | -4.28
CCN(CC)S(=O)(=O)CC(=O)N1CCc2ccc(Cl)cc21 | -5.42
CC(C)Cc1cc(C(=O)N2CCC(Cc3cnn(C)c3)C2)cc(O)n1 (centres undefined) | -2.1
CN(Cc1cc(F)cc2cccnc12)CC1CCN(CCO)CC1 | 1.9
Cc1noc(C(C)C)c1C(=O)N1CCC(n2cccn2)CC1 | -4.32
CC(C)(C)c1ccc(S(=O)(=O)CCNC(=O)c2cnccn2)cc1 | 4.92
CC(C)c1ocnc1C(=O)Nc1cccc(Cn2ccccc2=O)c1 | 8.15
CCCOCCOC(=O)c1ccc2c(c1)[nH]c(=O)n2C | -16.4

Structure (SMILES) | cytotoxicity at 10 µM [%]
CCCc1noc(CN2CCN(CCC(C)C)CC2)n1 | -1.48
CCNS(=O)(=O)c1ccc(C)c(C(=O)N(CCC#N)Cc2ccco2)c1 | 5.44
Cc1nc(CNC2CCCN(c3cccnn3)C2)no1 (centres undefined) | -5.55
COCCOCCNC(=O)c1cccc(Cn2nc(C)cc2C)c1 | 17.6
CCC(NC(=O)Nc1ccc(OC)c(C)c1)c1ccncc1 (centres undefined) | -2.07
CC(C)N1C(=O)CC(NC(=O)c2cc(Cl)sc2Cl)C1=O (centres undefined) | -2.27
Cc1cc(N)nc(SC2CCCN(Cc3ccccc3)C2=O)n1 (centres undefined) | -5.45
Cc1cc(C(=O)Nc2ccc(OC3CCOCC3)c(C)c2)[nH]n1 | -8.03
Cc1n[nH]c(C)c1C1CCCN1C(=O)c1cc(Br)c[nH]1 (centres undefined) | -4.08
Cc1ncc2c(n1)CN(CCOCC(F)(F)F)CC2 | -0.598
CN(C)S(=O)(=O)CCCOc1cccc(-n2ccnc2)c1 | 14
Fc1ccc(-c2nnc(CNC3CCc4ncnn4C3)o2)cc1 (centres undefined) | -3.67
COC(=O)N1CCCC(C(=O)N(C)C)C1 (centres undefined) | -5.87
O=C1NCC(C(=O)Nc2ccc(=O)n(Cc3ccccc3Cl)c2)N1 (centres undefined) | -1.73
Cc1noc(C)c1CN(C)C(=O)Cn1c(=O)n(C)c2ccccc21 | -4.32
N#Cc1cn(CC(=O)NC2CC2)c2ccc(Br)cc2c1=O | 27.4
COc1ccc(CNC(=O)CNc2cc3c(cc2Cl)OCCCO3)cc1 | 3.25
N#Cc1cccc(SCCS(N)(=O)=O)c1 | -2.53
O=C(NC1(c2cccc(F)c2)CCOCC1)c1ccccn1 | -12.3
COCCN(C)Cc1ccc(OC)c(OC(F)F)c1 | -5.5
COCC1CN(C(=O)CC2=CCCCC2)Cc2nnn(CC3CC3)c21 (centres undefined) | -116
O=C(c1cccs1)N1CC[C@H]2C[C@@H](c3nnc(C4CC4)o3)O[C@@H]2C1 | -109

Structure (SMILES) | cytotoxicity at 10 µM [%]
O=C([C@H]1CN(Cc2nccs2)C[C@H]2OCC[C@@H]12)N1CCCC1 | -94.1
COCCO[C@H]1CCN(C(=O)C2CCOCC2)[C@H]1Cc1ccncc1 | 4.32
O=C(CC1CC1)N(Cc1cccnc1)CC1CCN(C2CCCC2)CC1 | 5.95
CCOCCC(=O)N1Cc2cnc(-c3ccccc3)nc2C1 | -6.88
CCN(CC)Cc1nc(Cc2cccc(C(F)(F)F)c2)no1 | 9.76
Cc1nc(N2C[C@@H](CN3CCCN(C)CC3)[C@@H](CO)C2)c2sccc2n1 | -8.64
CSc1ccccc1C(=O)C1CCCN(Cc2cc(C(C)C)[nH]n2)C1 (centres undefined) | -4.01
CC(C)c1cc(C2CCCN2C(=O)c2cn3ccsc3n2)no1 (centres undefined) | -2.33
CCOCCc1nc(CCc2ccccc2)n[nH]1 | 10.3
CCC(=O)N1CCN(C(=O)c2ccc(COC)o2)[C@H]2CS(=O)(=O)C[C@H]21 | -10.9
Cc1cnc(-c2cccc(-c3ccn(CCCO)n3)c2)nc1N(C)C | -7.6
CC(=O)c1ccc(NC(=O)N(CCN(C)C)Cc2ccc(C)s2)cc1 | -16.5
CC(Cc1ccccn1)N(C)Cc1ccc2c(c1)CCO2 (centres undefined) | -0.0105
CCc1cc(NCc2cc(CC(C)C)on2)n2nccc2n1 | 3.59
O=C1CCC2(CCCO2)CCN1Cc1noc(C2CCCC2)n1 (centres undefined) | 4.24
COc1ccc(C)cc1C(C(=O)O)N1CCN(Cc2ccccn2)CC1 (centres undefined) | 4.4
Cc1ccc(-c2nc(CNC(C)CCO)[nH]c2-c2ccccn2)cc1 (centres undefined) | -6.78
O=C(CC[C@@H]1CCCN2CCCC[C@H]12)NCCc1cc(O)ncn1 | -1.91
Cc1nn(C)c(Oc2ccc(Cl)cc2)c1CN1CCOC(CN)C1 (centres undefined) | 8.85
Cc1ccc(-c2noc(CC[C@@H]3CCCN4CCCC[C@H]34)n2)nn1 | -4.56
CCn1c(C)nnc1SCCNc1nc(C)nc2c1cnn2C | 7.9
CSCCc1c(-c2ccccc2)ncn1CC(C)(C)N1CCCC1 | -47.8

Structure (SMILES) | cytotoxicity at 10 µM [%]
CCC[C@H]1CN(CCS(C)(=O)=O)C[C@@H]1NC(=O)c1ccccn1 | 1.13
COCc1cc(NCCc2ccc(S(N)(=O)=O)cc2)n2nccc2n1 | 6.45
Cn1ccnc1CN1C[C@@H](CN2CCC(CO)CC2)[C@@H](CO)C1 | -15.5
CC(C)NC(=O)[C@@H]1C[C@H](N)CN1C(=O)c1cc2ccccc2[nH]c1=O | 10.3
O[C@H]1[C@H](n2cc(-c3ccccc3)nn2)c2ccccc2C12CCNCC2 | 7.62
CNc1nc(CNC(=O)Nc2cccc(CSC)c2)cs1 | -3.01
CC1CN(CC(=O)Nc2nccs2)CCN1Cc1nccn1C (centres undefined) | -15.4
c1ccc(Cc2noc(CN3CCCCC3Cn3cncn3)n2)cc1 (centres undefined) | -13.2
CS(=O)(=O)N1CCCN(C(=O)c2ccc(Cn3ccccc3=O)o2)CC1 | -3.41
Cc1nc2cc(C(=O)N3CCCC(n4cncn4)C3)ccc2n1C (centres undefined) | -8.26
CCC1CN(CCC(=O)N(C)C)CCN1CCOC (centres undefined) | -6.34
CCc1ccc(C(=O)O)cc1S(=O)(=O)Nc1ccc(F)c(C#N)c1 | -10.9
Cc1cc(-c2nccs2)nc(C2CCN(Cc3ccncc3)CC2)n1 | 8.6
c1ccc(NCc2cn3c(n2)CN(Cc2cccs2)CC3)nc1 | 5.22
CC(C)NC(=O)[C@@H]1CN(Cc2ccc3c(c2)OCO3)C[C@H]2OCC[C@H]21 | 3.65
O=C(NC1CCCC1)C1(Cc2cc(C3CCOC3)no2)CCNCC1 (centres undefined) | -1.57
NC(=O)c1ccc(C2CCCNC2)nc1 (centres undefined) | -15.1
CCCN1CCC2(CC1)CN(C(=O)c1cccnc1)c1ccc(F)cc12 | -104
c1cnc(N2CCOCC3(CN(Cc4cc[nH]n4)CCO3)C2)nc1 (centres undefined) | 10
CCS(=O)(=O)N1CCC2(CCN(Cc3nccs3)CC2)CC1 | 7.13
O=c1[nH][nH]c2cn(-c3ccc(F)cc3)c(=O)n12 | -1.45
